ChEMBL document CHEMBL5649170, “Sustained microglial depletion with CSF1R inhibitor impairs parenchymal plaque development in an Alzheimer's disease model” (Nat Commun, 2019)
Calls of active or inactive are those of the source. No cut-off for these calls is given here.

How the values were obtained:
Mus musculus [1] = assay: Antialzheimer activity in 5XFAD mouse assessed as average plaque volume in somatosensory cortex at 75 ppm administered as rodent chow starting from 1.5 months and measured after 5 months by immunolabeling based confocal microscopic analysis (reference value: 871.142 to 1628.317 microm3); type: functional; conditions: route po, time 3.5 months, 2555 h
How it was run: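 5xFAD mice fed PLX3397 at 75 ppm in AIN-76A chow from 1.5 to 5 months of age; retrosplenial and somatosensory cortex sections stained with Thio-S and immunolabeled for IBA1; confocal imaging, IBA1+ cells and plaques quantified per region; two-tailed independent t-test, n = 4–5 per group, mean ± SEM.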

Mus musculus [2] = assay: Antialzheimer activity in 5XFAD mouse assessed as average plaque volume in retro spinal cortex at 1200 ppm administered as rodent chow starting from 1.5 months and measured after 7 months by Thio-S staining based confocal microscopic analysis (reference value: 1174.18 to 2460.96 microm3); type: functional; conditions: route po, time 5.5 months, 4015 h
[3] = target: T1, Macrophage colony-stimulating factor 1 receptor (Mus musculus) (UniProt P09581); assay: (§1) In vivo inhibition of CSF1R in wildtype mouse assessed as number of Iba1 positive cells per FOV in retro spinal cortex at 1200 ppm administered as rodent chow starting from 1.5 months to 4 months followed by compound removal and measured after 1 months by immunolabelling based confocal microscopic analysis (reference value: 193 to 236); type: functional; conditions: route po, time 2.5 months
T1 sequence (whole entry): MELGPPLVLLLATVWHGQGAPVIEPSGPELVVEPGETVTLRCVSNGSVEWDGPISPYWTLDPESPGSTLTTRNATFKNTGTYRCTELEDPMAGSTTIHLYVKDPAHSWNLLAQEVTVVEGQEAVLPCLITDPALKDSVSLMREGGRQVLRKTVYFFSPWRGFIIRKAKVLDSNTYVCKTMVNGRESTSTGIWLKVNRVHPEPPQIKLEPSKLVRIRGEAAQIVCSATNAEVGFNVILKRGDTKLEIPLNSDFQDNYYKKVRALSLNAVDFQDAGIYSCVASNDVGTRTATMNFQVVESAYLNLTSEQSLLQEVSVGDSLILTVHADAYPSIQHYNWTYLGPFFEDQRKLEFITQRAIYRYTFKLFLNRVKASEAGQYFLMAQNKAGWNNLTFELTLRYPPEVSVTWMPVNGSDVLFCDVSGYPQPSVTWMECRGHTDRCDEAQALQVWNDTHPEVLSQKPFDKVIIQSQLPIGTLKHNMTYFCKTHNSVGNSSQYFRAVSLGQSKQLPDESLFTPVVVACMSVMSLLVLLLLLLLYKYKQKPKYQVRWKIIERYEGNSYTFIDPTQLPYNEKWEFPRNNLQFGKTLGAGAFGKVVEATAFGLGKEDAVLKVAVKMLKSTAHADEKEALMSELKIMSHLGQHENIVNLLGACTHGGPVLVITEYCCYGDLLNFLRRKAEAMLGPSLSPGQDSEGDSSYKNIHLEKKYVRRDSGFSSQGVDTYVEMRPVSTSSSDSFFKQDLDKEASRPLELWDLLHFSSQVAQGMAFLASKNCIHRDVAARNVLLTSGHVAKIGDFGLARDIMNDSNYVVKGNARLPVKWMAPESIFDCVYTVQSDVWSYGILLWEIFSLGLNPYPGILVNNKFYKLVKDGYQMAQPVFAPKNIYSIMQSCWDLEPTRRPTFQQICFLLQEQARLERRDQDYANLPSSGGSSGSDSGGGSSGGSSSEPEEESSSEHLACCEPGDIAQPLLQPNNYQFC

Mus musculus [4] = assay: Antialzheimer activity in 5XFAD mouse assessed as number of Thio-S positive plaques per FOV in somatosensory cortex at 1200 ppm administered as rodent chow starting from 1.5 months and measured after 7 months by Thio-S staining based confocal microscopic analysis (reference value: 22 to 106); type: functional; conditions: route po, time 5.5 months, 4015 h
Mus musculus [5] = assay: (§2) Antialzheimer activity in 5XFAD mouse assessed as iron reactivity by measuring hemosiderin intensity of prussian blue staining in […] cortex at 1200 ppm administered as rodent chow starting from 1.5 months and measured after 4 months by confocal microscopic analysis (reference value: 0.1 to 8.816 a.u.); type: functional; conditions: route po, time 2.5 months, 1825 h
How it was run: (§3)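 Wild-type or 5xFAD mice fed PLX5622 (1200 ppm) in AIN-76A chow from 1.5 months of age, examined in 4- and 7-month-old cohorts. Brain sections stained with a Prussian blue kit per kit instructions to detect iron deposits (microbleeds).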

[6] = target: Serine/threonine-protein kinase PAK 3 (Homo sapiens, UniProt O75914); assay: Inhibition of PAK3 (unknown origin)
Mus musculus [7] = assay: Antialzheimer activity in 5XFAD mouse assessed as amyloidbeta42 level in detergent insoluble thalamus fraction measured per microgram protein at 1200 ppm administered as rodent chow starting from 1.5 months and measured after 4 months by ELISA (reference value: 181082 to 7435203 pg); type: functional; conditions: route po, time 2.5 months, 1825 h
How it was run: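 PLX5622 at 1200 ppm in chow given to 5xFAD mice from 1.5 months to 4 or 7 months of age; cortex and thalamus homogenized in TPER (detergent-soluble), pellets re-homogenized in 70% formic acid and spun 100,000 g, 1 h, 4 °C (insoluble); protein by Bradford/Lowry; Aβ species measured by Meso Scale electrochemiluminescence immunoassay, normalized to protein; n = 7–8 per group at 7 months.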

Mus musculus [8] = assay: Prevention of C1qa gene upregulation in 5XFAD mouse hippocampus at 1200 ppm administered as rodent chow starting from 1.5 months and measured after 7 months by Nanostring analysis; type: functional, tissue-based; conditions: route po, time 5.5 months
[9] = Effect on Ctsd gene expression in 5XFAD mouse hippocampus at 1200 ppm administered as rodent chow starting from 1.5 months and measured after 7 months by RNA-Seq analysis (reference value: 230.675 to 384.375 RPKM); type: functional; conditions: route po, time 5.5 months, 4015 h
[10] = target: cGMP-dependent protein kinase 1 (Homo sapiens, UniProt Q13976); assay: Inhibition of PRKG1 (unknown origin)
[11] = target: T1, Macrophage colony-stimulating factor 1 receptor (Mus musculus); assay: as §2, with “In vivo inhibition of CSF1R” for “Antialzheimer activity”, “wildtype” for “5XFAD”, “7” for “4”, “0.059” for “0.1”, “2.835” for “8.816”; type: functional; conditions: route po, time 5.5 months; how it was run: as §3
Mus musculus [12] = assay: Effect on APP processing pathway in wildtype mouse assessed as PEN2 protein signal intensity in cortex at 1200 ppm administered as rodent starting from 1.5 months and measured after 7 months (reference value: 47.716 to 128.950 %); type: functional; conditions: route po, time 5.5 months, 4015 h
[13] = target: Tyrosine-protein kinase Lyn (Homo sapiens, UniProt P07948); assay: Inhibition of LYN_A (unknown origin)
[14] = AUC (0 to 24 hrs) in mouse plasma at 300 ppm administered as rodent chow for 14 days; type: ADME, cell-free; conditions: route po, time 14 day
Mus musculus [15] = assay: Antialzheimer activity in 5XFAD mouse assessed as average plaque volume in thalamus at 1200 ppm administered as rodent chow starting from 1.5 months and measured after 7 months by Thio-S staining based confocal microscopic analysis (reference value: 2442.562 to 3332.739 microm3); type: functional; conditions: route po, time 5.5 months, 4015 h
Mus musculus [16] = assay: as §1, with “Antialzheimer activity” for “In vivo inhibition of CSF1R”, “5XFAD” for “wildtype”, “This-S” for “Iba1”, “somatosensory” for “retro spinal”, “34” for “193”, “79)” for “236)”; type: functional; conditions: route po, time 2.5 months, 1825 h
How it was run: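 For the repopulation paradigm, 5xFAD mice ate 1200 ppm PLX5622 chow from 1.5 to 4 months of age. Inhibitor chow was then withdrawn, and brains were examined one month later. Sections were stained with Thio-S and immunolabeled for IBA1, then analysed by confocal microscopy in cortical regions.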

[17] = target: Platelet-derived growth factor receptor beta (Homo sapiens, UniProt P09619); assay: Inhibition of PDGFRB (unknown origin)
Chain of Platelet-derived growth factor receptor beta (P09619 whole entry): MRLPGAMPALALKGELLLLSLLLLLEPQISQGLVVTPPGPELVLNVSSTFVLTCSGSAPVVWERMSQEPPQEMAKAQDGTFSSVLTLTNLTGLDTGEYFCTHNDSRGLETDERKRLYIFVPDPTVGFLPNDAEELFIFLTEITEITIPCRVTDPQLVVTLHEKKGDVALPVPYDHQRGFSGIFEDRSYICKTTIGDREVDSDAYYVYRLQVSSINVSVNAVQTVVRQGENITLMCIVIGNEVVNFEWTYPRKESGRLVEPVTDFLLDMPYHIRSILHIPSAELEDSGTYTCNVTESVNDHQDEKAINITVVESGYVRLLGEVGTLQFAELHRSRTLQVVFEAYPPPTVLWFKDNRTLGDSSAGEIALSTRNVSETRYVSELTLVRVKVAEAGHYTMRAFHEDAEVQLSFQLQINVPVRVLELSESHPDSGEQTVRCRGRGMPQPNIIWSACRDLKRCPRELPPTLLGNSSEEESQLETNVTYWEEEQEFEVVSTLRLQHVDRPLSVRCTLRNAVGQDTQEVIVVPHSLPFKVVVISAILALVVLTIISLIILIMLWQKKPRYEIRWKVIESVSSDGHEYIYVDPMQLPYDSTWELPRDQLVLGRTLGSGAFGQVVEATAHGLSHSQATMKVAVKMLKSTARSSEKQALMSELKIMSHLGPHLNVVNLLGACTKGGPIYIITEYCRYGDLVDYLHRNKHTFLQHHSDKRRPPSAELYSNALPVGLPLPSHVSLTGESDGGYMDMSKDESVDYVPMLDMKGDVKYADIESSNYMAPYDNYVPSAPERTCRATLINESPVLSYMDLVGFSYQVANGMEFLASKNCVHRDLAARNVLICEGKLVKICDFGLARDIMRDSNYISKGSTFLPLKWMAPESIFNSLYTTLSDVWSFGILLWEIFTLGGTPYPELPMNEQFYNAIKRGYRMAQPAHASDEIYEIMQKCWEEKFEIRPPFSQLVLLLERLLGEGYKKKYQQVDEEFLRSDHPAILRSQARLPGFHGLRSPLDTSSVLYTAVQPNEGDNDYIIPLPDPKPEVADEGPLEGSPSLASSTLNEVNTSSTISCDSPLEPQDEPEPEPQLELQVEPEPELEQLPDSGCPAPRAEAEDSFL

Chain of cGMP-dependent protein kinase 1 (Q13976 whole entry): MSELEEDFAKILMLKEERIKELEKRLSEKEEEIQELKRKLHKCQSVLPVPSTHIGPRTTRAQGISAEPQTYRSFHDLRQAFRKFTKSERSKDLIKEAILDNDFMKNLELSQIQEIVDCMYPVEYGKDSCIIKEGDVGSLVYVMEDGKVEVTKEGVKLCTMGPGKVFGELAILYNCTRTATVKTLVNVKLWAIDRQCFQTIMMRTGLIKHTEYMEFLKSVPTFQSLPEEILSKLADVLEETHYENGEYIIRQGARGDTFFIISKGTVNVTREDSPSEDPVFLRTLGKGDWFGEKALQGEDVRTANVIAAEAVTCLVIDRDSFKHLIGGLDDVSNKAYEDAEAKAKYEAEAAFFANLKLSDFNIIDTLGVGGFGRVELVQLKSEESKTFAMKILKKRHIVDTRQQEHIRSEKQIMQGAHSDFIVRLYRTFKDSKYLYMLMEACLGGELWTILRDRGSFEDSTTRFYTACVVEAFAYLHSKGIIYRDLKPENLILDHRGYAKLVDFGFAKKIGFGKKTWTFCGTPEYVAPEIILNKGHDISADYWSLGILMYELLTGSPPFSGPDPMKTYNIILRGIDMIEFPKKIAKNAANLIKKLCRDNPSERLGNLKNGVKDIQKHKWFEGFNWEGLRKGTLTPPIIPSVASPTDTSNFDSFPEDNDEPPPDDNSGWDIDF
Chain of Serine/threonine-protein kinase PAK 3 (O75914 whole entry): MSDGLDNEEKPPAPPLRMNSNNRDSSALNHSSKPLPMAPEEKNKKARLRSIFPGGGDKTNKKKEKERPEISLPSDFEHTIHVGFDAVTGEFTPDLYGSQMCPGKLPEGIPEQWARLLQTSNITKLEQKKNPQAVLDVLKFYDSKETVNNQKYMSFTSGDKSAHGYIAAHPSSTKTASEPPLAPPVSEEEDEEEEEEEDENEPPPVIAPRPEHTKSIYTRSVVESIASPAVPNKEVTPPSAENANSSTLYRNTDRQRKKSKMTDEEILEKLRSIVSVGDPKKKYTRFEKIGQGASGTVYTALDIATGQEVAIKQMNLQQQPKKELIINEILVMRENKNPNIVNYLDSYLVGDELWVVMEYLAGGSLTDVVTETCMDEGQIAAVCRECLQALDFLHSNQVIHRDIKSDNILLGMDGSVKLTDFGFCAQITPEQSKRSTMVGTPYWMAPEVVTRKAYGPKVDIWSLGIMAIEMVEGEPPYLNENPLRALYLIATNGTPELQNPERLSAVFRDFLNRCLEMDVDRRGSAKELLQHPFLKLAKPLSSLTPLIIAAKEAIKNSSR
Chain of Tyrosine-protein kinase Lyn (P07948 whole entry): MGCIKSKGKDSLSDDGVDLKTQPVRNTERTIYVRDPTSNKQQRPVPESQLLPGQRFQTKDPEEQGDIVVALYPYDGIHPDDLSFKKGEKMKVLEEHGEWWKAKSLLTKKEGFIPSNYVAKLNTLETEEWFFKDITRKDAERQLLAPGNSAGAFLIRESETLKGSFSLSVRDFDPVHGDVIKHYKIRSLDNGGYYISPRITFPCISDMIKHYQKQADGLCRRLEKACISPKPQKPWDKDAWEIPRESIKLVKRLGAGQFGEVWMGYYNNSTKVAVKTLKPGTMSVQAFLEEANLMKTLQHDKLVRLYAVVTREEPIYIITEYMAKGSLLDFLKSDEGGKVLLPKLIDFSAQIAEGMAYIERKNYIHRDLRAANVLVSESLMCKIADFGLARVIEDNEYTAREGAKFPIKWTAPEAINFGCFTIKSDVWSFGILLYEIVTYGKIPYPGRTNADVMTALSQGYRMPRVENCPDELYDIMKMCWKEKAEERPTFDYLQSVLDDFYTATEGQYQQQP

SMILES: FC(F)(F)c1ccc(CNc2ccc(Cc3c[nH]c4ncc(Cl)cc34)cn2)cn1 [PEXIDARTINIB]
- Activity (Mus musculus [1]): 628.64 um3

SMILES: COc1ncc(F)cc1CNc1ccc(Cc2c[nH]c3ncc(C)cc23)c(F)n1 [PLX-5622]
- Activity (Mus musculus [2]): 622.98 um3
- Activity [3]: 51
- Activity (Mus musculus [4]): 2
- Flu intensity (Mus musculus [5]): 6.682 a.u.
- IC50 [6]: > 1000 nM
- Activity (Mus musculus [7]): 117968.4 pg
- Activity (Mus musculus [8]): Active
- Activity [9]: 132.829 RPKM
- IC50 [10]: > 1000 nM
- Flu intensity [11]: 0.747 a.u.
- Activity (Mus musculus [12]): 9.039%
- IC50 [13]: > 1000 nM
- AUC at 336 h [14]: 104 µg·h/mL
- Activity (Mus musculus [15]): 1488.396 um3
- Activity (Mus musculus [16]): 15
- IC50 [17]: > 1000 nM
